According to ChEMBL document CHEMBL1649161, “Pharmacokinetics of EDP-420 after ascending single oral doses in healthy adult volunteers” (Antimicrob Agents Chemother, 2009):
≈ marks a conversion by molar mass, not a printed value.

Assays:
[1] = Apparent oral clearance in healthy human plasma at 400 mg, po administered as single dose measured after 120 hrs; type: ADME, organism-based
In short: (§1)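 Single oral suspension dose in fasted healthy adults (6 per group). Plasma was collected to 120 h and measured by LC-MS/MS (1–1,000 ng/ml). Apparent oral clearance was dose divided by AUC0-∞ (noncompartmental, linear-up/log-down trapezoid extrapolated with Clast/λz); the mean was reported.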

[2] = Apparent volume of distribution in healthy human plasma at 100 mg, po administered as single dose measured after 120 hrs; type: ADME, organism-based
[3] = Tmax in healthy human plasma at 800 mg, po administered as single dose measured after 120 hrs; type: ADME, organism-based
In short: (§2)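 Fasted healthy adults (n = 6 per group) took one oral suspension dose. Plasma was sampled from predose through 0.25–120 h postdose and measured by validated LC-MS/MS (lower limit 1 ng/ml). Tmax was read directly from observed concentration–time data using actual sampling times and reported as median with range.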

[4] = Apparent volume of distribution in healthy human plasma at 800 mg, po administered as single dose measured after 120 hrs; type: ADME, organism-based
[5] = Elimination rate constant in healthy human plasma at 1200 mg, po administered as single dose measured after 120 hrs; type: ADME, organism-based
[6] = Half life in healthy human plasma at 400 mg, po administered as single dose measured after 120 hrs; type: ADME, organism-based
Homo sapiens [7] = assay: Renal clearance in healthy human assessed as cumulative amount excreted in urine at 200 mg, po administered as single dose measured after 48 hrs; type: ADME, organism-based; conditions: in vivo
In short: (§3)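 Healthy adults (6 per dose) received a single fasted oral suspension dose. Urine was collected predose and over 0–2, 2–4, 4–6, 6–8, 8–12, 12–24 and 24–48 h intervals, volumes were recorded, and aliquots were stored at −20°C. Samples were assayed by LC-MS/MS. Ae0-48 is the summed volume × concentration over all intervals; the mean was reported.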

[8] = Cmax in healthy human plasma at 100 mg, po administered as single dose measured after 120 hrs; type: ADME, organism-based; set-up: dose 100 mg, route oral
In short: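 Healthy adults (n = 6 per dose) took a single oral suspension fasted (8 h before, 4 h after). Plasma was sampled from 0.25 to 120 h postdose and quantified by validated LC-MS/MS after acetonitrile precipitation (LLOQ 1 ng/ml). Cmax was read directly from observed concentration–time data; the group mean was reported.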

[9] = Elimination rate constant in healthy human plasma at 100 mg, po administered as single dose measured after 120 hrs; type: ADME, organism-based
Homo sapiens [10] = assay: Toxicity in healthy human assessed as changes in gamma-glutamyl transpeptidase level at 100 to 1200 mg, po administered as single dose; type: organism-based; conditions: in vivo
In short: (§4)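 Randomized, double-blind, placebo-controlled single ascending dose study with eight subjects per group (6 drug, 2 placebo of microcrystalline cellulose). Subjects were fasted before dosing. Safety labs were done at 120 h, with a full chemistry panel also at 72 and 96 h for the top dose. Final evaluation on day 8–10, with adverse events recorded.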

Homo sapiens [11] = assay: Toxicity in healthy human assessed as changes in ECG parameters signs at 100 to 1200 mg, po administered as single dose; type: organism-based; conditions: in vivo
Homo sapiens [12] = assay: Renal clearance in healthy human assessed as cumulative amount excreted in urine at 400 mg, po administered as single dose measured after 48 hrs; type: ADME, organism-based; conditions: in vivo; in short: as §3
[13] = Renal clearance in healthy human assessed as cumulative fraction excreted unchanged in urine at 400 mg, po administered as single dose measured after 48 hrs; type: ADME, organism-based; conditions: read-out: Fraction Recovered in urine
In short: (§5)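 Urine collected predose and over 0–2, 2–4, 4–6, 6–8, 8–12, 12–24 and 24–48 h after a single oral suspension dose, given after an 8-h fast with no food for 4 h after. Volumes measured, stored at −20°C, EDP-420 quantified by LC-MS/MS. fe0-48 = Ae0-48/dose × 100%, where Ae0-48 is the sum of volume × concentration over the intervals. Six active subjects per dose.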

[14] = AUC (0 to infinity) in healthy human plasma at 800 mg, po administered as single dose measured after 120 hrs; type: ADME, organism-based; set-up: dose 800 mg, route oral, time infinity
In short: (§6)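 Healthy adults (6 per dose group) received a single oral suspension after an 8-h fast, with food withheld 4 h. EDTA blood was drawn predose to 120 h. Plasma was protein-precipitated with ACN and assayed by LC-MS/MS (clarithromycin internal standard; range 1–1,000 ng/ml). AUC0-last was computed by linear-up/log-down trapezoid; AUC0-∞ added Clast/λz. Values are noncompartmental means.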

[15] = Renal clearance in healthy human assessed as cumulative fraction excreted unchanged in urine at 100 mg, po administered as single dose measured after 48 hrs; type: ADME, organism-based; conditions: read-out: Fraction Recovered in urine
In short: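 After a single oral fasted suspension dose in healthy adults (6 per group), urine was collected in intervals to 48 h and measured by LC-MS/MS. fe0-48 = Ae0-48 (summed interval volume × concentration) / dose × 100%; the mean was reported.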

[16] = Apparent oral clearance in healthy human plasma at 800 mg, po administered as single dose measured after 120 hrs; type: ADME, organism-based; in short: as §1
[17] = Half life in healthy human plasma at 200 mg, po administered as single dose measured after 120 hrs; type: ADME, organism-based
[18] = AUC (0 to last) in healthy human plasma at 100 mg, po administered as single dose measured after 120 hrs; type: ADME, organism-based; set-up: dose 100 mg, route oral, time 0 - last; in short: as §6
[19] = AUC (0 to infinity) in healthy human plasma at 1200 mg, po administered as single dose measured after 120 hrs; type: ADME, organism-based; set-up: dose 1200 mg, route oral, time infinity; in short: as §6
[20] = AUC (0 to last) in healthy human plasma at 400 mg, po administered as single dose measured after 120 hrs; type: ADME, organism-based; set-up: dose 400 mg, route oral, time 0 - last; in short: as §6
Homo sapiens [21] = assay: Toxicity in healthy human assessed as changes in physical parameters signs at 100 to 1200 mg, po administered as single dose; type: organism-based; conditions: in vivo
Legionella sp. = assay: Antimicrobial activity against Legionella sp.; type: functional
[22] = Apparent volume of distribution in healthy human plasma at 1200 mg, po administered as single dose measured after 120 hrs; type: ADME, organism-based
[23] = Half life in healthy human plasma at 1200 mg, po administered as single dose measured after 120 hrs; type: ADME, organism-based
[24] = AUC (0 to infinity) in healthy human plasma at 400 mg, po administered as single dose measured after 120 hrs; type: ADME, organism-based; set-up: dose 400 mg, route oral, time infinity; in short: as §6
[25] = AUC (0 to last) in healthy human plasma at 200 mg, po administered as single dose measured after 120 hrs; type: ADME, organism-based; set-up: dose 200 mg, time 0 - last, route oral; in short: as §6
[26] = Tmax in healthy human plasma at 100 mg, po administered as single dose measured after 120 hrs; type: ADME, organism-based; in short: as §2
[27] = Tmax in healthy human plasma at 200 mg, po administered as single dose measured after 120 hrs; type: ADME, organism-based; in short: as §2
Homo sapiens [28] = assay: Toxicity in healthy human assessed as incidence of adverse events at 100 to 1200 mg, po administered as single dose; type: organism-based; conditions: in vivo; in short: as §4
[29] = Elimination rate constant in healthy human plasma at 200 mg, po administered as single dose measured after 120 hrs; type: ADME, organism-based
Streptococcus pneumoniae = assay: Antimicrobial activity against Streptococcus pneumoniae; type: functional
Homo sapiens [30] = assay: Renal clearance in healthy human assessed as cumulative amount excreted in urine at 1200 mg, po administered as single dose measured after 48 hrs; type: ADME, organism-based; conditions: in vivo; in short: as §3
[31] = Renal clearance in healthy human assessed as cumulative fraction excreted unchanged in urine at 800 mg, po administered as single dose measured after 48 hrs; type: ADME, organism-based; conditions: read-out: Fraction Recovered in urine; in short: as §5

For CC[C@H]1OC(=O)[C@H](C)C(=O)[C@H](C)[C@@H](O[C@@H]2O[C@H](C)C[C@H](N(C)C)[C@H]2O)[C@@]2(C)C[C@@H](C)/C(=N\C(C)=O)[C@H](C)[C@@H](OC/C(=N\OCc3ccc(-n4cccn4)nc3)CO2)[C@]1(C)O [MODITHROMYCIN], which CL/F [1] is on record?
The CL/F was 463 mL/min.

And the Vd/F [2]?
The Vd/F was 656 L.

And the Tmax [3]?
Its Tmax is 4.26 h.

And the Vd/F [4]?
Its Vd/F is 601 L.

What about the k el at 120 h [5] of the same compound?
The k el at 120 h was 9.56e-06 s⁻¹.

What about the half-life [6] of the same compound?
Its half-life is 15.8 h.

And the “Amount Recovered in urine” value (Homo sapiens [7])?
The value was 24.5 mg.

What about the Cmax [8] of the same compound?
The Cmax was 196 ng/mL.

What about the k el at 120 h [9] of the same compound?
The k el at 120 h was 1.23e-05 s⁻¹.

And the Activity (Homo sapiens [10])?
Its Activity is “Non-toxic”.

What about the Activity (Homo sapiens [11]) of the same compound?
Its Activity is “Non-toxic”.

What about the “Amount Recovered in urine” value (Homo sapiens [12]) of the same compound?
Its value is 41.9 mg.

What about the dose excreted at 48 h [13] of the same compound?
Its dose excreted at 48 h is 10.5%.

And the AUC(0-inf) [14]?
Its AUC(0-inf) is 33900 ng·h/mL.

What about the dose excreted at 48 h [15] of the same compound?
Its dose excreted at 48 h is 8.57%.

What about the CL/F [16] of the same compound?
The CL/F was 393 mL/min.

What about the half-life [17] of the same compound?
The half-life was 15.8 h.

What about the AUC(0-t) at 120 h [18] of the same compound?
Its AUC(0-t) at 120 h is 3400 ng·h/mL.

And the AUC(0-inf) [19]?
The AUC(0-inf) was 38300 ng·h/mL.

What about the AUC(0-t) at 120 h [20] of the same compound?
Its AUC(0-t) at 120 h is 14300 ng·h/mL.

What about the Activity (Homo sapiens [21]) of the same compound?
The Activity was “Non-toxic”.

What about the MIC90 (Legionella sp.) of the same compound?
The MIC90 was 0.031 µg/mL (≈ 0.0369 µM).

What about the Vd/F [22] of the same compound?
Its Vd/F is 909 L.

And the half-life [23]?
Its half-life is 20.1 h.

What about the AUC(0-inf) [24] of the same compound?
The AUC(0-inf) was 14400 ng·h/mL.

And the AUC(0-t) at 120 h [25]?
The AUC(0-t) at 120 h was 7650 ng·h/mL.

What about the Tmax [26] of the same compound?
Its Tmax is 1.75 h.

And the Tmax [27]?
Its Tmax is 2.5 h.

And the Activity (Homo sapiens [28])?
The Activity was 16.7%.

What about the k el at 120 h [29] of the same compound?
Its k el at 120 h is 1.22e-05 s⁻¹.

What about the MIC (Streptococcus pneumoniae) of the same compound?
The MIC was 0.25 µg/mL (≈ 0.297 µM).

And the “Amount Recovered in urine” value (Homo sapiens [30])?
The value was 70.1 mg.

And the dose excreted at 48 h [31]?
Its dose excreted at 48 h is 11.4%.
